Assay results as given in ChEMBL document CHEMBL1122501, “Potential antiatherosclerotic agents. 2. (Aralkylamino)- and (alkylamino) benzoic acid analogues of cetaben” (1983).

Tests used:
[1] = test system: Rattus norvegicus; experiment: In vivo triglyceride lowering activity, dosed at 0.01 % of the diet.; format: functional
In short: (§1)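 Male CFE or CD-1 Sprague-Dawley rats, 140-150 g; 8 per control group, 4 per test group. Compound mixed into ground chow (w/w) via MeOH-CHCl3 (1:3) solution, solvent evaporated; controls got solvent-treated chow. Fed ad libitum 5 days, food intake monitored, killed fed and bled. Serum sterols and triglycerides by adapted autoanalyzer methods; mean percent of control, Student's t test.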

[2] = biological target: T1, Sterol O-acyltransferase 1 (Rattus norvegicus) (UniProt O70536); experiment: In vitro inhibitory activity against acyl coenzyme A:cholesterol acyltransferase (ACAT); parameters: concentration or dose not given beside the values; settings: concentration not given here
T1 sequence (whole entry): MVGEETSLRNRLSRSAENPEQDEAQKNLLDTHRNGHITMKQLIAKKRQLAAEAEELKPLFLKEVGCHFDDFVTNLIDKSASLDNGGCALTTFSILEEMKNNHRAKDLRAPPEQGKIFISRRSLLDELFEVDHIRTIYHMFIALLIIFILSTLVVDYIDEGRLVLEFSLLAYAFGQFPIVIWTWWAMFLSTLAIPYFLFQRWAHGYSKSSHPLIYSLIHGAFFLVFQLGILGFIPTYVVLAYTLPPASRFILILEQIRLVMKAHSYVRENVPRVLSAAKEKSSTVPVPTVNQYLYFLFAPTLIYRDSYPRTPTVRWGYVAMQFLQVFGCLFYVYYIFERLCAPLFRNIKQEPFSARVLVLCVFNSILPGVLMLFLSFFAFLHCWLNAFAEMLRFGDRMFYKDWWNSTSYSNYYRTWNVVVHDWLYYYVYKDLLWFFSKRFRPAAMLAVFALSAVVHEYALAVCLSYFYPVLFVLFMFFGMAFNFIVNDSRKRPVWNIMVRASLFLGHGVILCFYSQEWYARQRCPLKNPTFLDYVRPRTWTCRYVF
In short: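 ACAT enzyme from rat adrenal homogenate in 0.2 M KH2PO4 buffer pH 7.4, 1000g 15 min 5 °C supernatant (microsomal fraction). Supernatant + BSA (50 mg/mL) + compound at final 5.2 μg/mL + buffer preincubated 10 min 37 °C; [14C]oleoyl-CoA (0.4 μCi) added, 30 min 37 °C. Lipids extracted, TLC; cholesteryl ester zone counted. Mean % inhibition vs no-compound control; Student's t test.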

[3] = test system: Rattus norvegicus; experiment: In vivo Sterol lowering activity at dose as 0.10 % of the diet.; format: functional; in short: as §1
[4] = test system: Rattus norvegicus; experiment: In vivo Sterol lowering activity at dose as 0.03 % of the diet.; format: functional; in short: as §1
[5] = test system: Rattus norvegicus; experiment: In vivo Triglyceride lowering activity at dose as 0.03 % of the diet.; format: functional; in short: as §1
[6] = test system: Rattus norvegicus; experiment: In vivo Sterol lowering activity at dose as 0.01 % of the diet.; format: functional; in short: as §1
[7] = test system: Rattus norvegicus; experiment: In vivo triglyceride lowering activity, dosed at 0.10 % of the diet.; format: functional; in short: as §1
[8] = test system: Rattus norvegicus; experiment: In vivo sterol lowering activity dosed at 0.10 % of the diet; format: functional; in short: as §1
[9] = test system: Rattus norvegicus; experiment: In vivo triglyceride lowering activity dosed at 0.10 % of the diet; format: functional; in short: as §1
[10] = test system: Rattus norvegicus; experiment: In vivo Triglyceride lowering activity at dose as 0.01 % of the diet; format: functional; in short: as §1
[11] = test system: Rattus norvegicus; experiment: In vivo triglyceride lowering activity, dosed at 0.03 % of the diet; format: functional; in short: as §1

| SMILES | inhibition [2] | Diet [1] | serum sterol, percent of control [3] | serum sterol level, percent of control [4] | Diet [5] | serum sterol, percent of control [6] | Diet [7] | serum sterol, percent of control [8] | serum triglycerides, percent of control [9] | Diet [10] | serum triglycerides, percent of control [11] | Diet [3] |
| --- | --- | --- | --- | --- | --- | --- | --- | --- | --- | --- | --- | --- |
| O=C(O)c1ccc(NCCCCCCc2ccco2)cc1 | 21% | 67% | – | 87% | 61% | 91% | – | 86% | 51% | – | – | – |
| CCOC(=O)c1ccc(NCCCc2ccc(Cl)cc2)cc1C(=O)OCC | 54% | 93% | 96% | 99% | 91% | 95% | 80% | – | – | – | – | – |
| CCOC(=O)c1ccc(NCCCc2ccc(Cl)c(Cl)c2)cc1 | 43% | 90% | 90% | 98% | 98% | 86% | – | – | 66% | – | – | – |
| CCOC(=O)c1ccc(NCCCc2ccccc2N)cc1 | 43% | 83% | 98% | 96% | 97% | 103% | – | – | 69% | – | – | – |
| CCOC(=O)c1ccc(NC(=O)CCCCC(=O)c2ccc(Cl)cc2)cc1 | 37% | 110% | 90% | 88% | 131% | 90% | 96% | – | – | – | – | – |
| CCOC(=O)c1ccc(NC(=O)CCc2ccc(C)cc2)cc1 | 25% | 73% | 88% | 99% | 64% | 97% | 69% | – | – | – | – | – |
| CCOC(=O)c1ccc(NCCCc2ccccc2F)cc1 | 37% | 106% | 97% | 100% | 116% | 104% | 92% | – | – | – | – | – |
| O=C(O)c1ccc(NCCCc2c(Cl)cccc2Cl)cc1 | 21% | – | 106% | – | – | – | 82% | – | – | – | – | – |
| O=C(/C=C/c1ccc(Cl)cc1)Nc1ccc(C(=O)O)cc1 | 41% | 94% | 120% | 100% | 109% | 100% | 116% | – | – | – | – | – |
| O=C(OCC(O)CO)c1ccc(NCCCc2ccccc2)cc1 (configuration not stated) | 21% | – | – | 85% | 92% | 90% | – | 74% | 49% | 57% | – | – |
| CCOC(=O)c1ccc(NCCCCCC(=O)c2ccc(Cl)cc2)cc1 | 50% | 76% | 99% | 92% | – | 98% | 79% | – | – | – | 56% | – |
| CCOC(=O)c1ccc(NCc2cccs2)cc1 | 44% | 94% | – | 98% | 78% | 104% | – | – | – | – | – | – |
| CCOC(=O)c1ccc(NCCCc2ccco2)cc1 | 56% | 90% | 101% | 94% | 96% | 96% | 83% | – | – | – | – | – |
| Nc1ccccc1CCCNc1ccc(C(=O)O)cc1 | 15% | 99% | 84% | 96% | 84% | 121% | 92% | – | – | – | – | – |
| O=C(O)c1ccc(NCCCc2ccccc2[N+](=O)[O-])cc1 | 2% | 84% | – | 83% | 103% | 88% | – | 83% | 77% | – | – | – |
| CCOC(=O)c1ccc(NC/C=C/c2ccc(Cl)cc2)cc1 | 23% | – | 78% | 100% | – | 93% | – | – | 46% | 64% | 45% | – |
| CCOC(=O)c1ccc(NC(=O)CCc2ccc(Cl)cc2)cc1 | 30% | – | 99% | 107% | 101% | 101% | – | – | 66% | 85% | – | – |

The next lines start with results.

| inhibition [2] | SMILES | Diet [1] | serum sterol, percent of control [3] | serum sterol level, percent of control [4] | Diet [5] | serum sterol, percent of control [6] | Diet [7] | serum sterol, percent of control [8] | serum triglycerides, percent of control [9] | Diet [10] | serum triglycerides, percent of control [11] | Diet [3] |
| --- | --- | --- | --- | --- | --- | --- | --- | --- | --- | --- | --- | --- |
| 33% | O=C(CCc1ccc(Cl)cc1)Nc1ccc(C(=O)O)cc1 | 100% | 96% | 104% | 115% | 104% | 100% | – | – | – | – | – |
| 6% | O=C(O)c1ccc(NCCc2ccc(Cl)cc2)cc1 | 114% | 105% | 90% | 91% | 106% | – | – | 67% | – | – | – |
| 9% | O=C(O)Cc1ccc(NCCCc2ccc(Cl)cc2)cc1 | 111% | 82% | 85% | 95% | 83% | – | – | 61% | – | – | – |
| 38% | COc1ccc(CCCNc2ccc(C(=O)O)cc2)cc1 | 82% | – | 86% | 89% | 89% | 91% | 70% | – | – | – | – |
| 37% | CCOC(=O)c1ccc(NCCc2ccc(Cl)cc2)cc1 | – | 97% | 113% | 90% | 115% | – | – | 60% | 70% | – | – |
| 0% | O=C(O)c1cccc(NCCCc2ccc(Cl)cc2)c1 | 80% | 92% | 89% | 93% | 103% | – | – | 37% | – | – | – |
| 91% | CCOC(=O)Cc1ccc(NCCCc2ccc(Cl)cc2)cc1 | 119% | 91% | 91% | – | 103% | 67% | – | – | – | 126% | – |
| 30% | CCOC(=O)c1ccc(NCCCCCCc2ccc(Cl)cc2)cc1 | – | 85% | 95% | – | 99% | – | – | 50% | 73% | 68% | – |
| 18% | O=C(O)c1ccc(NCCCc2cccc(F)c2)cc1 | – | – | 97% | – | 94% | – | – | 35% | 53% | 61% | 90% |
| 30% | O=C(O)c1ccc(NCCCCCC(O)c2ccc(Cl)cc2)cc1 (configuration not stated) | 85% | 86% | 100% | 90% | 100% | – | – | 72% | – | – | – |
| 85% | CCOC(=O)C(C)c1ccc(NCCCc2ccc(Cl)cc2)cc1 (configuration not stated) | – | 75% | 89% | – | 86% | – | – | 42% | 57% | 48% | – |
| 49% | Cc1ccc(CCCNc2ccc(C(=O)O)cc2)cc1 | – | 110% | 98% | – | 90% | – | – | 50% | 63% | 54% | – |
